Reference: ChEMBL document CHEMBL1132569

How the values were obtained:
[1] = biological target: T1, Muscarinic acetylcholine receptor M4 (Homo sapiens) (UniProt P08173); test: Binding affinity at the NMS liganded human muscarinic acetylcholine receptor M4 was estimated as log affinity (log1/M)
T1 sequence (whole entry): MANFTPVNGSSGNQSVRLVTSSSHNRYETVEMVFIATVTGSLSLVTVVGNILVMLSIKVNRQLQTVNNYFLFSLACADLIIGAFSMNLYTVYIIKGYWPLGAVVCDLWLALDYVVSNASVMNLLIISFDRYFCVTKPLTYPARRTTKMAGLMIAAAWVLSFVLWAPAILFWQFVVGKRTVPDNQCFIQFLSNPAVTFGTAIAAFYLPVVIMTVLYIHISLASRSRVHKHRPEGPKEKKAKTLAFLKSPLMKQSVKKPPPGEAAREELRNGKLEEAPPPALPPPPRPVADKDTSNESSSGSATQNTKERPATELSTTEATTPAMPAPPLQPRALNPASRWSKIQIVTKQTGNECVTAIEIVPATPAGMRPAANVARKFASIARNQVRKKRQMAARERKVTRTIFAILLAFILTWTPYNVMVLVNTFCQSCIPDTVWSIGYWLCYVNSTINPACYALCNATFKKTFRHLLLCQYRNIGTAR
In short: (§1)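 Equilibrium runs were ≥2 h with 2 × 10⁻⁴ M GTP and 0.1–0.7 nM ³H-NMS. Nonspecific binding was defined with 10⁻⁶ M QNB, and bound ligand was filtered and counted. Log affinities came from semiquantitative plus off-rate, quantitative equilibrium, or nonequilibrium assays, fitted by nonlinear least squares to the allosteric ternary complex model.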

[2] = biological target: T1, Muscarinic acetylcholine receptor M4 (Homo sapiens); test: Binding affinity at the unliganded human muscarinic acetylcholine receptor M4 was estimated as log affinity (log1/M); in short: as §1
[3] = biological target: T1, Muscarinic acetylcholine receptor M4 (Homo sapiens); test: Cooperativity with NMS at human muscarinic acetylcholine receptor M4
In short: (§2)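 Equilibrium ³H-NMS binding in CHO membranes expressing human m1–m5 receptors was measured with and without ACh, alone and with three agent concentrations. Data were converted to affinity ratios, meaning apparent primary-ligand affinity with agent divided by affinity without it.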

[4] = biological target: T1, Muscarinic acetylcholine receptor M4 (Homo sapiens); test: Cooperativity with acetylcholine at human muscarinic acetylcholine receptor M4; in short: as §2
[5] = biological target: Muscarinic acetylcholine receptor M3 (Homo sapiens) (UniProt P20309); test: Cooperativity with NMS at human muscarinic acetylcholine receptor M3; in short: as §2
[6] = biological target: Muscarinic acetylcholine receptor M3 (Homo sapiens) (UniProt P20309); test: Cooperativity with acetylcholine at human muscarinic acetylcholine receptor M3; in short: as §2
[7] = biological target: Muscarinic acetylcholine receptor M3 (Homo sapiens) (UniProt P20309); test: Binding affinity at the NMS liganded human muscarinic acetylcholine receptor M3 was estimated as log affinity (log1/M); in short: as §1
[8] = biological target: Muscarinic acetylcholine receptor M3 (Homo sapiens) (UniProt P20309); test: Binding affinity at the unliganded human muscarinic acetylcholine receptor M3 was estimated as log affinity (log1/M); in short: as §1
[9] = biological target: T2, Muscarinic acetylcholine receptor M5 (Homo sapiens) (UniProt P08912); test: Binding affinity at the unliganded Muscarinic acetylcholine receptor M5 was estimated as log affinity (log1/M); in short: as §1
T2 sequence (whole entry): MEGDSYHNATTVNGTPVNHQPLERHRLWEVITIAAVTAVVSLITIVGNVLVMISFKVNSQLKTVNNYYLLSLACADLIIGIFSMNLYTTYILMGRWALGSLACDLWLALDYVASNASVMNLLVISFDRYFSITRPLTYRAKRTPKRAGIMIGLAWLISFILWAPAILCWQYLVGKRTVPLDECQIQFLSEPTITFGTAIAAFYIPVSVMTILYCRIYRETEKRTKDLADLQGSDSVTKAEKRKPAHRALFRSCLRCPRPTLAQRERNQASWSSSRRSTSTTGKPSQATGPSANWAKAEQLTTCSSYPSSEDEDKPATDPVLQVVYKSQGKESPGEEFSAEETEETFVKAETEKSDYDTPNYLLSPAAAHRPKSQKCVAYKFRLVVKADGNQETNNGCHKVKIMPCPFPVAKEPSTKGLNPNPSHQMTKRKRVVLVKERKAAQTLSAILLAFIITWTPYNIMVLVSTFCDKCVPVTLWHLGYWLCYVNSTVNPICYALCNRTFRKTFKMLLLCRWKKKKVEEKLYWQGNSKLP

[10] = biological target: T2, Muscarinic acetylcholine receptor M5 (Homo sapiens); test: Cooperativity with NMS at Muscarinic acetylcholine receptor M5; in short: as §2
[11] = biological target: T2, Muscarinic acetylcholine receptor M5 (Homo sapiens); test: Cooperativity with acetylcholine at Muscarinic acetylcholine receptor M5; in short: as §2
[12] = biological target: T3, Muscarinic acetylcholine receptor M2 (Homo sapiens) (UniProt P08172); test: Binding affinity at the NMS liganded human muscarinic acetylcholine receptor M2 was estimated as log affinity (log1/M); in short: as §1
T3 sequence (whole entry): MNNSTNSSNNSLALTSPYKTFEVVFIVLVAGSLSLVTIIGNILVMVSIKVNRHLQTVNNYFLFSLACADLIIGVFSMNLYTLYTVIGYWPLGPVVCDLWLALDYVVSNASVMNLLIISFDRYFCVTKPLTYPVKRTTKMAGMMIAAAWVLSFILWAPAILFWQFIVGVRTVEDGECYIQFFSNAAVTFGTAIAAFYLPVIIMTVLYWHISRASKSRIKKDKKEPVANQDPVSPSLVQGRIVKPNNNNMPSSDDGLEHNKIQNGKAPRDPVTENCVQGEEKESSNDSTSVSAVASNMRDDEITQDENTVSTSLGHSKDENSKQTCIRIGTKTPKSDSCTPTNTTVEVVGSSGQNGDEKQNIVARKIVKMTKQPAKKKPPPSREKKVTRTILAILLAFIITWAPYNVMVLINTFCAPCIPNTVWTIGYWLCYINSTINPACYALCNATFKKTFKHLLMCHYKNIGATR

[13] = biological target: T3, Muscarinic acetylcholine receptor M2 (Homo sapiens); test: Binding affinity at the unliganded human muscarinic acetylcholine receptor M2 was estimated as log affinity (log1/M); in short: as §1
[14] = biological target: T3, Muscarinic acetylcholine receptor M2 (Homo sapiens); test: Cooperativity with NMS at human muscarinic acetylcholine receptor M2; in short: as §2
[15] = biological target: T3, Muscarinic acetylcholine receptor M2 (Homo sapiens); test: Cooperativity with acetylcholine at human muscarinic acetylcholine receptor M2; in short: as §2
[16] = biological target: T4, Muscarinic acetylcholine receptor M1 (Homo sapiens) (UniProt P11229); test: Binding affinity at the NMS liganded human muscarinic acetylcholine receptor M1 was estimated as log affinity (log1/M); in short: as §1
T4 sequence (whole entry): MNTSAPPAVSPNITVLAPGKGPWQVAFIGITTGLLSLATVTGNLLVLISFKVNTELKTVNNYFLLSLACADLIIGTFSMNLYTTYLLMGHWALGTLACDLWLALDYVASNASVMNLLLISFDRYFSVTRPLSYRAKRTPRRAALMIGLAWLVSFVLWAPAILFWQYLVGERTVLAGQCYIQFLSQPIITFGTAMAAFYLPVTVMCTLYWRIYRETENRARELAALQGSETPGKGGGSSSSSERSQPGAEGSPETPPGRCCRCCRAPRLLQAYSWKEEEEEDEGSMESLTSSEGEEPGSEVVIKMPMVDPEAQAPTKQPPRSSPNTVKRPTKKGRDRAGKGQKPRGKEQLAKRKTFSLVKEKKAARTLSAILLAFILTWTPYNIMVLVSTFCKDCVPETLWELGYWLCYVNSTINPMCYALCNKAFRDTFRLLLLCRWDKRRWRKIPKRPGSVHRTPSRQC

[17] = biological target: T4, Muscarinic acetylcholine receptor M1 (Homo sapiens); test: Binding affinity at the unliganded human muscarinic acetylcholine receptor M1 was estimated as log affinity (log1/M); in short: as §1
[18] = biological target: T4, Muscarinic acetylcholine receptor M1 (Homo sapiens); test: Cooperativity with NMS at human muscarinic acetylcholine receptor M1; in short: as §2
[19] = biological target: T4, Muscarinic acetylcholine receptor M1 (Homo sapiens); test: Cooperativity with acetylcholine at human muscarinic acetylcholine receptor M1; in short: as §2
[20] = biological target: T2, Muscarinic acetylcholine receptor M5 (Homo sapiens); test: Binding affinity at the NMS liganded human muscarinic acetylcholine receptor M5 was estimated as log affinity (log1/M); in short: as §1

Chain of Muscarinic acetylcholine receptor M3 (Homo sapiens) (P20309 whole entry, looked up): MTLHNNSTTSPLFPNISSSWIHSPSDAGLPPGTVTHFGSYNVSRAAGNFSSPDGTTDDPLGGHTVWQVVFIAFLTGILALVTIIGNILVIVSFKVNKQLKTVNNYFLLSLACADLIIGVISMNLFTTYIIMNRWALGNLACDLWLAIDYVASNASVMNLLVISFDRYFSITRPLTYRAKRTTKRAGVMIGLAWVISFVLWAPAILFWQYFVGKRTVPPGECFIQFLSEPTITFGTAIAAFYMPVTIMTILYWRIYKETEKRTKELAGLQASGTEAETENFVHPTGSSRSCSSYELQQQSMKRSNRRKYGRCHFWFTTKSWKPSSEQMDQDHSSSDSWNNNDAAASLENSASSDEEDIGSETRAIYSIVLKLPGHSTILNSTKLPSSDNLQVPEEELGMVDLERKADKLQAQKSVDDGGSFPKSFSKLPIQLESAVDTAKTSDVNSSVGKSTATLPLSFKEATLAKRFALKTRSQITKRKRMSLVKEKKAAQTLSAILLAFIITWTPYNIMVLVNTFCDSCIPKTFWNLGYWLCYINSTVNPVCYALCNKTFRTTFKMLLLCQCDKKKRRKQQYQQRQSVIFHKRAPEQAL

Row | Compound | Affinity [1] | Affinity [2] | Cooperativity [3] | Cooperativity [4] | Cooperativity [5] | Cooperativity [6] | Affinity [7] | Affinity [8] | Affinity [9] | Cooperativity [10] | Cooperativity [11] | Affinity [12] | Affinity [13] | Cooperativity [14] | Cooperativity [15] | Affinity [16] | Affinity [17] | Cooperativity [18] | Cooperativity [19] | Affinity [20]
1 | C=CC[N+]12CC[C@@]34c5cc(OC)c(OC)cc5N5C(=O)C[C@@H]6OCC=C(C1)[C@H](C[C@@H]32)[C@@H]6[C@H]54 (some centres undefined) | 4.6 | 4.5 | 1.19 | 0.8 | 0.8 | 2 | 3.5 | 3.8 | 3.8 | 1.19 | 0.8 | 4.7 | 4.5 | 2 | 0.8 | 4.2 | 4.4 | 0.8 | 0.8 | –
2 | COc1cc2c(cc1OC)[C@@]13CC[N+]4(CCl)CC5=CCO[C@H]6CC(=O)N2[C@H]1[C@H]6[C@H]5C[C@@H]34 (some centres undefined) | 4.3 | 4.3 | 1.19 | 1.19 | 0.2 | > 0.2 | 3.3 | 3.7 | 3.7 | 0.2 | < 0.2 | 4.4 | 4.2 | 2 | < 0.2 | 4.1 | 4.4 | 0.2 | 0.2 | 3.3
3 | COc1cc2c(cc1OC)[C@@]13CCN4CC5=CCO[C@H]6CC(=O)N2[C@H]1[C@H]6[C@H]5C[C@H]43 | 4.5 | 4.8 | 0.8 | 0.8 | 0.8 | 0.8 | 2.9 | 3.5 | 4.3 | < 0.2 | < 0.2 | 4.7 | 4.5 | 2 | 0.8 | 4.5 | 4.6 | 1.19 | 2 | 3.3
4 | COc1cc2c(cc1OC)[C@@]13CC[N+]4(N)CC5=CCO[C@H]6CC(=O)N2[C@H]1[C@H]6[C@H]5C[C@@H]34 (some centres undefined) | 4.2 | < 4 | 2 | 0.8 | 1.19 | > 2 | 3.9 | 3.8 | 3.6 | 0.8 | 0.8 | 4.2 | < 4 | 2 | 0.8 | 3.8 | 3.8 | 1.19 | 0.8 | 3.3
